Source: PubChem BioAssay
Hits are enriched below; roughly 1.3% of the tested compounds scored in any of these assays.
PfG6PD inh – PfG6PD (Plasmodium falciparum) enzyme inhibition; PfGluPho enzyme, NADPH resazurin-diaphorase fluorescence; inhibition, % at 20 µM; actives 0.78% (n = 350,000);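 active = inhibition reaching at least a set limit at 20 µM in the primary screen, cut at about 59% in these data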;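 also: 0% = DMSO wells with substrate and 100% = DMSO wells lacking glucose-6-phosphate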
HKDC1 inhibitor – HKDC1 (human) hexokinase inhibition | Q2TB90 | recombinant HKDC1, G6PDH/diaphorase resazurin coupled fluorescence | inhibition, % at 20 µM | actives 0.16% (n = 340,000) | AID 493160;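 active = inhibition above about 35% when tested at 20 µM, limit read from the data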;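 also: plate controls were DMSO wells with enzyme for no effect and DMSO wells lacking enzyme for full effect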
Target sequence (Q2TB90 whole entry, looked up): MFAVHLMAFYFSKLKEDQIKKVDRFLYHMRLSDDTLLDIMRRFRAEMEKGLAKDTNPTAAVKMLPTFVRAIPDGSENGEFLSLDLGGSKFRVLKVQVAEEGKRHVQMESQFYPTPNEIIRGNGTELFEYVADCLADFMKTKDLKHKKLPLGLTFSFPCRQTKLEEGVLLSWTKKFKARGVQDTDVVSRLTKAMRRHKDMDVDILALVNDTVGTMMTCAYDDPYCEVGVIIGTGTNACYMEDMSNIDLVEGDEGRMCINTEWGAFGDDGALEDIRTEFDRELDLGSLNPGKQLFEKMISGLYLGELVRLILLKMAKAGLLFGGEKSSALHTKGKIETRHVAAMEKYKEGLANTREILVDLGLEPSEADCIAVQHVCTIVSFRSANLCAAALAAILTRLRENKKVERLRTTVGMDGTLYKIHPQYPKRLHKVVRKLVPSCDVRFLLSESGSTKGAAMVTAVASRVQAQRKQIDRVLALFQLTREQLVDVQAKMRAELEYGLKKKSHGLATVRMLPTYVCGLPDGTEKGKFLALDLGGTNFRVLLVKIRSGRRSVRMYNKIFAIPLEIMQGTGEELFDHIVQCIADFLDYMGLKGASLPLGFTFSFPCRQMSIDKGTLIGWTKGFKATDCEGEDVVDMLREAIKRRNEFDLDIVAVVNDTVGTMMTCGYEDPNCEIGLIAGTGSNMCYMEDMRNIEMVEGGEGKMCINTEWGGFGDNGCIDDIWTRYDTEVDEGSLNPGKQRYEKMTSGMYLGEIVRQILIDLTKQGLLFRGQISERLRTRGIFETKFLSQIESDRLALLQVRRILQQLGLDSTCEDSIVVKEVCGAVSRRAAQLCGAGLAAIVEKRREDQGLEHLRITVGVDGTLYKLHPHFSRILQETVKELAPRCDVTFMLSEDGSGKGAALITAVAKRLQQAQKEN
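Test system: recombinant HKDC1 (HK5) hexokinase enzyme, produced in-house; Amount: enzyme 5 µg/mL final; Buffer or medium: Tris pH 8.0 buffer with MgCl2, Tween-20, BSA, BME; Reagent: glucose and ATP substrates; Doses: 20 µM test compound, 1% DMSO; Incubation: 90 min reaction incubation at room temperature, dark; Detection: resorufin fluorescence at 613 nm.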
Diaph inh CS – diaphorase inhibition or chemical oxidation counter-screen | diaphorase resazurin-to-resorufin fluorescence, NADH, 16 min; bacterial (C. kluyveri) enzyme, not human | inhibition, % at 20 µM | actives 0.69% (n = 190,000) | AID 1217;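 active = primary screen inhibition at 20 µM above a set limit, cut at about 50% in these data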;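 also: plate controls were DMSO with full reaction for no effect and wells lacking NADH for full effect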
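Assay system – diaphorase enzyme from Clostridium kluyveri · Amount – diaphorase 0.14 U/mL (working solution) · Times – reaction incubation of 16 min at room temperature · Controls – No-NADH positive control and DMSO neutral control · Signal – resorufin fluorescence 544/590 nm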
G6PDH CS – L. mesenteroides G6PDH inhibition counter-screen | Purified L. mesenteroides G6PDH, diaphorase/resazurin coupled fluorescence, 45 min | actives 0.12% (n = 200,000) | inhibition, % at 5 µM; in the data active = inhibition above about 50%
PfGluPho conf – PfG6PD inhibition, single-dose confirmed. recombinant PfGluPho, NADPH-diaphorase-resazurin fluorescence. actives 34% (n = 2,400). shares compounds with PfG6PD inh. inhibition, % at 20 µM;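 active = inhibition of at least 50% at 20 µM in any single replicate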;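 also: 0% = DMSO with substrate and 100% = DMSO lacking glucose-6-phosphate substrate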
Diaphorase 10uM – inhibits diaphorase or oxidizes, flagging false PfG6PD hits | shares compounds with PfG6PD inh | diaphorase-coupled resazurin reduction, fluorescence, NADPH 10 uM | inhibition, % at 20 µM | actives 39% (n = 820) | AID 504862;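 active = average inhibition reaching 50% or more with the compound at 20 µM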;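 also: resorufin red fluorescence formed as diaphorase reduces resazurin using NADPH; 0% = DMSO with enzyme and 100% = DMSO without enzyme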
Diaph ctr 30uM – diaphorase inhibition or oxidation at 30 uM NADPH; shares compounds with PfG6PD inh; Diaphorase/resazurin coupled assay, resorufin fluorescence; inhibition, % at 20 µM; actives 29% (n = 820); AID 504863;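 active = inhibition averaging 50% or more, tested at 20 µM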;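 also: 0% = DMSO with enzyme and 100% = DMSO wells lacking diaphorase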
Active calls of the source: *.

How did Clc1ccc2nc(-c3ccc(Br)s3)cn2c1 do in these assays?
PfG6PD inh: 80*; HKDC1 inhibitor: -5; Diaph inh CS: 23; G6PDH CS: -32; PfGluPho conf: 51*; Diaphorase 10uM: 38; Diaph ctr 30uM: 42

Results for COc1cccc(NC(=O)c2cnn(-c3ccccc3)c2C)c1 ?
PfG6PD inh: 63*; HKDC1 inhibitor: -1; PfGluPho conf: 22

How did CC(=O)Nc1ccc(C2=CC(=O)C[C@H](c3ccc4c(c3)OCO4)C2)cc1 do in these assays?
PfG6PD inh: 27; HKDC1 inhibitor: 6

How did COc1ccc(NC(=O)c2ccc(-c3ccccc3Cl)o2)cc1 do in these assays?
PfG6PD inh: 65*; HKDC1 inhibitor: 5; Diaph inh CS: 4; G6PDH CS: 12; PfGluPho conf: 13

What do the screens show for `c1csc(-c2nn3c(Cn4cnc5ccccc54)nnc3s2)c1`?
PfG6PD inh: 75*; HKDC1 inhibitor: -6; Diaph inh CS: 30; G6PDH CS: -9; PfGluPho conf: 38

How did C[C@H](CO)N1C[C@H](C)[C@@H](CN(C)C(=O)Nc2ccc(C(F)(F)F)cc2)Oc2c(cccc2N(C)C)C1=O do in these assays?
PfG6PD inh: 82*; HKDC1 inhibitor: -1; PfGluPho conf: 64*; Diaphorase 10uM: 54*; Diaph ctr 30uM: 48

What do the screens show for `CC1(OC(=O)CCc2ccccc2)C(=O)C=C2C=C(c3ccc(C#N)cc3)N(C(CO)CO)C=C2C1=O` (configuration not stated)?
PfG6PD inh: 65*; HKDC1 inhibitor: 22; PfGluPho conf: 23

How did Cn1c(=O)[nH]c(=O)c2c1[nH]c(=S)n2CCCc1ccccc1 do in these assays?
PfG6PD inh: 75*; HKDC1 inhibitor: -4; PfGluPho conf: 49*; Diaphorase 10uM: -34; Diaph ctr 30uM: -6

What do the screens show for `COc1ccc(NC(=O)C2Cc3ccccc3CN2C(=O)c2ccccc2)cn1` (configuration not stated)?
PfG6PD inh: 61*; HKDC1 inhibitor: 1; Diaph inh CS: 12; G6PDH CS: -7; PfGluPho conf: 48

How did CCOc1ccccc1/C=N/NC(=O)c1cccc(S(=O)(=O)N(CC)CC)c1 do in these assays?
PfG6PD inh: 110*; HKDC1 inhibitor: 2; Diaph inh CS: 16; G6PDH CS: 5; PfGluPho conf: 60*; Diaphorase 10uM: 64*; Diaph ctr 30uM: 54*

What do the screens show for `CCOc1c(Cl)cc(CNc2ccc(S(N)(=O)=O)cc2)cc1OC`?
PfG6PD inh: 3; HKDC1 inhibitor: -4; Diaph inh CS: 4; G6PDH CS: 9

What do the screens show for `CCN(c1ccccc1)S(=O)(=O)c1ccc(N2CCN(c3ccc(O)cc3)CC2)nc1`?
PfG6PD inh: 76*; HKDC1 inhibitor: 11; PfGluPho conf: 16

How did CCOc1ccc(/C=N/N2C(C)CCCC2C)cc1OC (configuration not stated) do in these assays?
PfG6PD inh: -17; HKDC1 inhibitor: -3

What do the screens show for `O=C(Nc1ncc([N+](=O)[O-])s1)c1cccc([N+](=O)[O-])c1`?
PfG6PD inh: 103*; HKDC1 inhibitor: 2; PfGluPho conf: 89*; Diaphorase 10uM: 77*; Diaph ctr 30uM: 69*

How did COc1ccc2c(c1)C(=O)N(c1ccccc1)C(=O)C2 do in these assays?
PfG6PD inh: -13; HKDC1 inhibitor: -2; Diaph inh CS: -15; G6PDH CS: 13

What do the screens show for `Cc1cc(C(=O)Nc2sc3c(c2C#N)CCC3)no1`?
PfG6PD inh: -5; HKDC1 inhibitor: -3; Diaph inh CS: 16; G6PDH CS: -7

Results for CC(C(=O)N1CCc2ccccc21)N1CCN(S(=O)(=O)c2ccc3c(c2)OCCCO3)CC1 (configuration not stated) ?
PfG6PD inh: 8; HKDC1 inhibitor: 0

Results for Nc1ccc(S(N)(=O)=O)cc1 ?
PfG6PD inh: -3; HKDC1 inhibitor: -4

How did COc1cccc(C2(c3cccc(OC)c3)CC2C(=O)Nc2ccc(F)cc2)c1 (configuration not stated) do in these assays?
PfG6PD inh: 115*; HKDC1 inhibitor: -6; Diaph inh CS: 19; G6PDH CS: 3; PfGluPho conf: 57*; Diaphorase 10uM: 56*; Diaph ctr 30uM: 37

What do the screens show for `CC(C)Oc1ccc(CCC(=O)N/N=C/c2ccc3c(c2)OCO3)cc1`?
PfG6PD inh: 8; HKDC1 inhibitor: 7

Results for CC(=O)Nc1ccc(NC(=O)COc2cccc3ccccc23)cc1 ?
PfG6PD inh: -6

How did O=C(C[C@@H]1C/C=C\CCC(=O)OC[C@H](Cc2ccccc2)NC1=O)N[C@@H](CO)Cc1ccccc1 do in these assays?
PfG6PD inh: 1; HKDC1 inhibitor: -6

Results for CC1=CC(=O)C=C(C)C1=NOS(=O)(=O)c1ccccc1 ?
PfG6PD inh: 112*; HKDC1 inhibitor: 12; Diaph inh CS: 0; G6PDH CS: 10; PfGluPho conf: 111*; Diaphorase 10uM: 103*; Diaph ctr 30uM: 100*

Results for Cn1sc2ccccc2c1=O ?
PfG6PD inh: 91*; PfGluPho conf: 52*; Diaphorase 10uM: -13; Diaph ctr 30uM: 8

How did COc1ccc(/C=C/C(=O)NC(=S)NNC(=O)c2c(-c3ccccc3)noc2C)cc1 do in these assays?
PfG6PD inh: -43; HKDC1 inhibitor: -38; Diaph inh CS: -9; G6PDH CS: -18

Results for CC(=O)OCC1(C)CN(c2ccccc2)NC1=O (configuration not stated) ?
PfG6PD inh: 97*; HKDC1 inhibitor: 11; Diaph inh CS: 30; G6PDH CS: 19; PfGluPho conf: 90*; Diaphorase 10uM: -1; Diaph ctr 30uM: -11

How did Cc1ccc(NC(=O)COc2ccccc2C(N)=O)cc1S(=O)(=O)N1CCCCCC1 do in these assays?
PfG6PD inh: -3; HKDC1 inhibitor: 2

How did CC(C)C[C@@H](CN)NC(=O)c1nc[nH]c1C(=O)N[C@@H](C)C(=O)CNC[C@H](C)NC(=O)c1nc[nH]c1C(=O)N[C@@H](Cc1ccccc1)C(=O)O do in these assays?
PfG6PD inh: 0; HKDC1 inhibitor: -6

Results for O=C(/C=C/c1ccc(-c2ccccc2)o1)c1ccccc1 ?
PfG6PD inh: 111*; HKDC1 inhibitor: 9; Diaph inh CS: 24; G6PDH CS: 22; PfGluPho conf: 5

How did CCOC(=O)c1c(CSCc2ccccc2)oc2ccc(O)c(CN(C)C)c12 do in these assays?
PfG6PD inh: 59*; HKDC1 inhibitor: 0; PfGluPho conf: 40

Results for S=P(N1CC1)(N1CC1)N1CC1 ?
PfG6PD inh: 18; HKDC1 inhibitor: -8

What do the screens show for `O=C(CNc1ccc2ccccc2c1)N/N=C/c1ccc([N+](=O)[O-])o1`?
PfG6PD inh: 24; HKDC1 inhibitor: 11; Diaph inh CS: 22; G6PDH CS: 18

Results for Cc1ccc(C(=O)OCN2C(=O)c3ccccc3C2=O)o1 ?
PfG6PD inh: -15; HKDC1 inhibitor: 0

Results for COc1ccc(CNC(=O)Cc2cn(C)c3ccccc23)c(OC)c1 ?
PfG6PD inh: 79*; HKDC1 inhibitor: -6; PfGluPho conf: 55*; Diaphorase 10uM: 49; Diaph ctr 30uM: 52*
